Reference: ChEMBL document CHEMBL5357066, “Development of Novel Membrane Disrupting Lipoguanidine Compounds Sensitizing Gram-Negative Bacteria to Antibiotics” (ACS Med Chem Lett, 2024)
Values after ≈ are worked out from the molar mass of the structure shown.

Columns and labels:
[1] = test system: Acinetobacter baumannii; assay: Antibacterial activity against Acinetobacter baumannii ATCC 17978 assessed as bacterial growth inhibition incubated for overnight by microbroth dilution method; format: functional
Method in brief: (§1)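 Broth microdilution in Tryptic Soy Broth. DMSO stocks were diluted in TSB as 2-fold series. Overnight TSB cultures were back-diluted to OD 0.01 and mixed 1:1 with compound. Incubation was overnight at 37 °C. MIC was the lowest concentration without visible growth (<0.1 OD600). DMSO vehicle was checked at equivalent concentrations.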

[2] = test system: Acinetobacter baumannii; assay: Synergistic antibacterial activity against Acinetobacter baumannii AYE assessed as rifampicin MIC at <=0.25 times MIC incubated for overnight by microbroth dilution checkerboard assay; format: functional
Method in brief: (§2)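 Checkerboard microdilution under MIC conditions (TSB, overnight, 37 °C). Two-fold series of each agent were combined on one plate before bacteria were added, and single-agent MICs were measured on the same plate. FIC = sum of combination MIC/alone MIC for each agent, taken from the most synergistic well. Three independent repeats, mean ± SD. ≤0.5 was taken as strong synergy and 0.5–<1 as weak.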

[3] = test system: Pseudomonas aeruginosa; assay: Synergistic antibacterial activity against Pseudomonas aeruginosa PAO1 assessed as fold change in rifampicin MIC at <=0.25 times MIC incubated for overnight by microbroth dilution checkerboard assay relative to rifampicin alone; format: functional
Method in brief: (§3)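 Checkerboard microdilution in Tryptic Soy Broth, run like the MIC assay. Overnight TSB cultures were back-diluted to OD 0.01 and added 1:1 to the combined two-fold series of both agents, then incubated overnight at 37 °C. Growth/no-growth was called at <0.1 OD600. MICs alone were read on the same plates. FIC index came from the most synergistic well; three independent repeats, mean ± SD.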

[4] = test system: Acinetobacter baumannii; assay: Synergistic antibacterial activity against Acinetobacter baumannii ATCC 17978 assessed as rifampicin MIC at <=0.25 times MIC incubated for overnight by microbroth dilution checkerboard assay; format: functional; method in brief: as §2
[5] = test system: Pseudomonas aeruginosa; assay: Synergistic antibacterial activity against Pseudomonas aeruginosa PAO1 assessed as rifampicin MIC at <=0.25 times MIC incubated for overnight by microbroth dilution checkerboard assay; format: functional; method in brief: as §3
[6] = test system: Klebsiella pneumoniae; assay: Antibacterial activity against Klebsiella pneumoniae M6 assessed as bacterial growth inhibition incubated for overnight by microbroth dilution method
[7] = test system: Acinetobacter baumannii; assay: Synergistic antibacterial activity against Acinetobacter baumannii AYE assessed as fold change in rifampicin MIC at <=0.25 times MIC incubated for overnight by microbroth dilution checkerboard assay relative to rifampicin alone; format: functional; method in brief: as §2
[8] = test system: Staphylococcus aureus; assay: Antibacterial activity against methicillin resistant Staphylococcus aureus NCTC 13616 assessed as bacterial growth inhibition incubated for overnight by microbroth dilution method; format: functional
Method in brief: (§4)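 Microbroth dilution in Tryptic Soy Broth. DMSO stocks were diluted in TSB as 2-fold series. Overnight TSB cultures were back-diluted to OD 0.01 and mixed 1:1 with compound. Incubation was overnight at 37 °C. MIC is the lowest concentration with no visible growth (<0.1 OD600). DMSO at equivalent concentrations was checked.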

[9] = test system: Pseudomonas aeruginosa; assay: Antibacterial activity against Pseudomonas aeruginosa PAO1 assessed as bacterial growth inhibition incubated for overnight by microbroth dilution method; format: functional; method in brief: as §1
[10] = test system: Escherichia coli; assay: Synergistic antibacterial activity against Escherichia coli NCTC 12923 assessed as fold change in rifampicin MIC at <=0.25 times MIC incubated for overnight by microbroth dilution checkerboard assay relative to rifampicin alone; format: functional; method in brief: as §2
[11] = test system: Klebsiella pneumoniae; assay: Synergistic antibacterial activity against Klebsiella pneumoniae NCTC 13368 assessed as fold change in rifampicin MIC at <=0.25 times MIC incubated for overnight by microbroth dilution checkerboard assay relative to rifampicin alone; format: functional
Method in brief: (§5)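 Checkerboard run under the MIC conditions (TSB, overnight, 37 °C). Antibiotic and lipoguanidine 2-fold series were combined on one plate before bacteria were added. Growth/no-growth was scored as for the MIC (<0.1 OD600). Single-agent MICs were measured on the same plates. Three independent repeats were done.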

[12] = test system: Pseudomonas aeruginosa; assay: Antibacterial activity against Pseudomonas aeruginosa NCTC 13437 assessed as bacterial growth inhibition incubated for overnight by microbroth dilution method; format: functional; method in brief: as §1
[13] = test system: Klebsiella pneumoniae; assay: Antibacterial activity against ESBL Klebsiella pneumoniae NCTC 13368 assessed as bacterial growth inhibition incubated for overnight by microbroth dilution method
[14] = test system: Escherichia coli; assay: Antibacterial activity against Escherichia coli NCTC 12923 assessed as bacterial growth inhibition incubated for overnight by microbroth dilution method; format: functional; method in brief: as §1
[15] = test system: Klebsiella pneumoniae; assay: Synergistic antibacterial activity against Klebsiella pneumoniae NCTC 13368 assessed as rifampicin MIC at <=0.25 times MIC incubated for overnight by microbroth dilution checkerboard assay; format: functional; method in brief: as §2
[16] = test system: Pseudomonas aeruginosa; assay: Synergistic antibacterial activity against Pseudomonas aeruginosa NCTC 13437 assessed as bacterial growth inhibition incubated for overnight in presence of PBMN by microbroth dilution method relative to control; format: functional
Method in brief: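 Adapted broth microdilution in TSB. The test compound was in a 2-fold dilution series, with PMBN added at a fixed 30 µg/mL. Bacteria at OD 0.02 were added, and plates were incubated overnight at 37 °C. Growth/no growth was read as for the MIC (<0.1 OD600).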

[17] = test system: Acinetobacter baumannii; assay: Antibacterial activity against Acinetobacter baumannii AYE assessed as bacterial growth inhibition incubated for overnight by microbroth dilution method; format: functional; method in brief: as §1
[18] = test system: Pseudomonas aeruginosa; assay: Synergistic antibacterial activity against Pseudomonas aeruginosa NCTC 13437 assessed as fold change in rifampicin MIC at <=0.25 times MIC incubated for overnight by microbroth dilution checkerboard assay relative to rifampicin alone; format: functional; method in brief: as §3
[19] = test system: Staphylococcus aureus; assay: Antibacterial activity against methicillin sensitive Staphylococcus aureus 1199B assessed as bacterial growth inhibition incubated for overnight by microbroth dilution method; format: functional; method in brief: as §4
[20] = test system: Acinetobacter baumannii; assay: Synergistic antibacterial activity against Acinetobacter baumannii ATCC 17978 assessed as fold change in rifampicin MIC at <=0.25 times MIC incubated for overnight by microbroth dilution checkerboard assay relative to rifampicin alone; format: functional; method in brief: as §2
[21] = test system: Pseudomonas aeruginosa; assay: Synergistic antibacterial activity against Pseudomonas aeruginosa NCTC 13437 assessed as rifampicin MIC at <=0.25 times MIC incubated for overnight by microbroth dilution checkerboard assay; format: functional; method in brief: as §3
[22] = test system: Escherichia coli; assay: Synergistic antibacterial activity against Escherichia coli NCTC 12923 assessed as rifampicin MIC at <=0.25 times MIC incubated for overnight by microbroth dilution checkerboard assay; format: functional; method in brief: as §2
[23] = test system: Staphylococcus aureus; assay: Antibacterial activity against methicillin sensitive Staphylococcus aureus ATCC 9144 assessed as bacterial growth inhibition incubated for overnight by microbroth dilution method; format: functional; method in brief: as §4
[24] = test system: Staphylococcus aureus; assay: Antibacterial activity against methicillin resistant Staphylococcus aureus USA 300 assessed as bacterial growth inhibition incubated for overnight by microbroth dilution method; format: functional; method in brief: as §4
[25] = test system: Enterococcus faecium; assay: Antibacterial activity against vancomycin resistant Enterococcus faecium NCTC 12204 assessed as bacterial growth inhibition incubated for overnight by microbroth dilution method; format: functional; method in brief: as §4
[26] = test system: Enterococcus faecalis; assay: Antibacterial activity against vancomycin sensitive Enterococcus faecalis NCTC 775 assessed as bacterial growth inhibition incubated for overnight by microbroth dilution method
[27] = test system: Klebsiella pneumoniae; assay: Synergistic antibacterial activity against […] Klebsiella pneumoniae M6 assessed as rifampicin MIC at <=0.25 times MIC incubated for overnight by microbroth dilution checkerboard assay; format: functional; method in brief: as §5
[28] = test system: Enterococcus faecalis; assay: Antibacterial activity against vancomycin resistant Enterococcus faecalis NCTC 12201 assessed as bacterial growth inhibition incubated for overnight by microbroth dilution method; format: functional; method in brief: as §4

With `CCCCCCCCCCNC(=N)NCCCCN` the MIC [1] was greater than 128 µg/mL, the MIC [2] was no more than 0.125 µg/mL and the “fold change (FC)” value [3] was “>=4”. The MIC [4] was no more than 0.125 µg/mL, the MIC [5] was no more than 0.125 µg/mL and the MIC [6] was greater than 128 µg/mL. For the same compound, the “fold change (FC)” value [7] was “>=4”, the MIC [8] was 32 µg/mL (≈ 118 µM) and the MIC [9] was greater than 128 µg/mL. The “fold change (FC)” value [10] was “>=4”, the “fold change (FC)” value [11] was “>=4” and the MIC [12] was greater than 128 µg/mL. The MIC [13] was greater than 128 µg/mL, the MIC [14] was 128 µg/mL (≈ 473 µM) and the MIC [15] was 0.25 µg/mL. For the same compound, the “inhibition (INH)” value [16] was less than 20%, the MIC [17] was greater than 128 µg/mL and the “fold change (FC)” value [18] was “>=4”. The MIC [19] was 32 µg/mL (≈ 118 µM), the “fold change (FC)” value [20] was “>=4” and the MIC [21] was no more than 0.125 µg/mL. The MIC [22] was no more than 0.125 µg/mL, the MIC [23] was 16 µg/mL (≈ 59.2 µM) and the MIC [24] was 32 µg/mL (≈ 118 µM). The MIC [25] was greater than 128 µg/mL, the MIC [26] was 128 µg/mL (≈ 473 µM) and the MIC [27] was no more than 0.125 µg/mL. It also gave an MIC [28] greater than 128 µg/mL.
